{"source": "PubChem BioAssay AID651740", "about": "(Broad Institute, 2012)", "note": "The campaign covered roughly 5,600 compounds. About 1,200 (21%) were called active. Not shown: some 3% with an inconclusive outcome.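 The calls were made as follows: active = mean inhibition above about 95%, with at least 55% of replicates also reaching it (limit read from the data); inconclusive = meets just one of the two conditions; inactive = meets neither condition.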 The list is a sample of the results.", "data": [{"experiment": "Trypanosoma cruzi growth blockers in host fibroblasts – NIH3T3 host cells, beta-gal parasites, cherry-pick, set 2, confirmation (AID 651740);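 also: plate controls were neutral control median for no effect and positive control median for full effect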", "settings": "T. cruzi beta-gal in NIH3T3, GalScreen luminescence, 90 h; at 2.09 µM; active compounds read high", "summary_of_the_method": "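Material: T. cruzi Tulahuen C4 (beta-gal) in NIH/3T3 cells; input: 5,000 host cells per well; incubation: ≥90 h co-culture with compound, 60 min detection reagent; signal: luminescence, GalScreen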", "values": [{"smiles": "O=C(C[C@@H]1C[C@H]2c3cc(NC(=O)C4CCC4)ccc3O[C@H]2[C@@H](CO)O1)NCc1ccc2c(c1)OCO2", "inhibition": "-16.2% (inactive)"}, {"smiles": "C[C@H](CO)N1C[C@H](C)[C@@H](CN(C)C(=O)C2CCCCC2)Oc2cc(-c3ccccc3)ccc2S1(=O)=O", "inhibition": "68.2% (inactive)"}, {"smiles": "C[C@H]1CCCCO[C@H](CN(C)Cc2ccc(C(F)(F)F)cc2)[C@@H](C)CN([C@@H](C)CO)C(=O)c2cc(NC(=O)C3CCCCC3)ccc2O1", "inhibition": "111% (active)"}, {"smiles": "C[C@H]1CN([C@@H](C)CO)C(=O)c2cccc(NS(=O)(=O)c3cn(C)cn3)c2O[C@@H]1CN(C)CC1CCCCC1", "inhibition": "29.6% (inactive)"}, {"smiles": "COc1ccc(C#Cc2ccc([C@@H]3[C@@H](CO)N4CCCCN(C(=O)c5ccncc5)C[C@@H]34)cc2)cc1", "inhibition": "30% (inactive)"}, {"smiles": "COc1ccc(NC(=O)N(C)C[C@@H]2OCCCC[C@@H](C)Oc3ccc(NS(=O)(=O)c4ccc(Cl)cc4)cc3C(=O)N([C@H](C)CO)C[C@H]2C)cc1", "inhibition": "44.3% (inactive)"}, {"smiles": "C[C@@H]1CN([C@H](C)CO)C(=O)c2cccc(NC(=O)c3ccc(-c4nccs4)cc3)c2O[C@@H]1CN(C)C(=O)Nc1ccc(C(F)(F)F)cc1", "inhibition": "53% (inactive)"}, {"smiles": "CCCC#Cc1ccc2c(c1)O[C@H](CN(C)C(=O)CC)[C@@H](C)CN([C@H](C)CO)S2(=O)=O", "inhibition": "38.5% (inactive)"}, {"smiles": "O=C(C1CC1)N1CCCCN2[C@H](CO)[C@H](c3ccc(-c4cccc(F)c4)cc3)[C@H]2C1", "inhibition": "67% (inactive)"}, {"smiles": "C[C@@H]1CN([C@H](C)CO)C(=O)c2cc(NS(=O)(=O)c3cccs3)ccc2O[C@@H](C)CCCCO[C@H]1CN(C)Cc1ccc(C(F)(F)F)cc1", "inhibition": "112% (active)"}, {"smiles": "O=S(=O)(Cc1ccccc1)N1CCCCN2[C@@H](CO)[C@@H](c3ccc(-c4ccc(F)cc4)cc3)[C@@H]2C1", "inhibition": "104% (active)"}, {"smiles": "O=C(Nc1ccc(-c2ccccc2)cc1)[C@H]1[C@H](CO)[C@H]2Cn3c(cccc3=O)[C@H]2N1CC1CC1", "inhibition": "33.8% (inactive)"}, {"smiles": "C[C@@H]1CN([C@H](C)CO)C(=O)c2cc(/C=C/c3ccccc3)cnc2O[C@@H]1CN(C)Cc1ccncc1", "inhibition": "2.78% (inactive)"}, {"smiles": "CC(C)C#Cc1ccc2c(c1)O[C@H](CN(C)Cc1ccccc1)[C@H](C)CN([C@@H](C)CO)S2(=O)=O", "inhibition": "105% (active)"}, {"smiles": "CC(C)NC(=O)Nc1ccc2c(c1)C(=O)N([C@@H](C)CO)C[C@H](C)[C@H](CN(C)S(=O)(=O)c1ccc(Cl)cc1)OCCCC[C@H](C)O2", "inhibition": "99.7% (active)"}, {"smiles": "Cc1ccc(S(=O)(=O)Nc2ccc3c(c2)C(=O)N([C@@H](C)CO)C[C@@H](C)[C@H](CN(C)C(=O)Nc2cccc4ccccc24)OCCCC[C@H](C)O3)cc1", "inhibition": "66.1% (inactive)"}, {"smiles": "C[C@H]1CN([C@@H](C)CO)S(=O)(=O)c2ccc(C#CC3CCCC3)cc2O[C@@H]1CN(C)C(=O)c1cccc(F)c1", "inhibition": "100% (active)"}, {"smiles": "OC[C@@H]1[C@H](c2ccc(C#Cc3ccccc3)cc2)[C@@H]2CN(Cc3cncnc3)CCCCN12", "inhibition": "90.4% (inactive)"}, {"smiles": "COc1ccc(S(=O)(=O)Nc2ccc3c(c2)C(=O)N([C@H](C)CO)C[C@@H](C)[C@@H](CN(C)CC2CCCCC2)OCCCC[C@@H](C)O3)cc1", "inhibition": "105% (active)"}, {"smiles": "CC(C)CC#Cc1ccc2c(c1)O[C@H](CN(C)S(=O)(=O)c1cccc(F)c1)[C@@H](C)CN([C@@H](C)CO)S2(=O)=O", "inhibition": "110% (active)"}, {"smiles": "CCC(=O)N1CC[C@@H]2[C@@H](CO)N(C)c3ccc(-c4cccc(OC)c4)cc3[C@@H]21", "inhibition": "91.1% (inactive)"}, {"smiles": "CC(C)CC#Cc1cnc2c(c1)C(=O)N([C@@H](C)CO)C[C@@H](C)[C@H](CN(C)C(=O)Cc1ccncc1)O2", "inhibition": "29.7% (inactive)"}, {"smiles": "C[C@H](CO)N1C[C@H](C)[C@H](CN(C)C(=O)Nc2cccc3ccccc23)Oc2ncc(C#Cc3ccccc3)cc2C1=O", "inhibition": "59.1% (inactive)"}, {"smiles": "C[C@H]1CN([C@@H](C)CO)C(=O)c2cc(C#CC3CCCCC3)cnc2O[C@H]1CN(C)S(=O)(=O)c1ccccc1", "inhibition": "77% (inactive)"}, {"smiles": "CNC[C@H]1OCCCC[C@@H](C)Oc2ccc(NS(C)(=O)=O)cc2C(=O)N([C@H](C)CO)C[C@H]1C", "inhibition": "-9.33% (inactive)"}, {"smiles": "Cc1ccc(S(=O)(=O)N(C)C[C@@H]2Oc3ncc(-c4cc5ccccc5o4)cc3C(=O)N([C@H](C)CO)C[C@@H]2C)cc1", "inhibition": "43% (inactive)"}, {"smiles": "Cc1noc(C)c1S(=O)(=O)Nc1ccc2c(c1)C(=O)N([C@@H](C)CO)C[C@@H](C)[C@H](CN(C)S(=O)(=O)c1ccc(Cl)cc1)OCCCC[C@H](C)O2", "inhibition": "62.5% (inactive)"}, {"smiles": "C[C@H](CO)N1C[C@H](C)[C@H](CN(C)Cc2cccnc2)Oc2cc(C#CC3CCCC3)ccc2S1(=O)=O", "inhibition": "82.9% (inactive)"}, {"smiles": "CC(=O)N1[C@H](CNC(=O)C2CC2)[C@@H](c2ccc(-c3cccc(F)c3)cc2)[C@@H]1CO", "inhibition": "-2.15% (inactive)"}, {"smiles": "O=C(CN1CCOCC1)N1CCCCN2[C@H](CO)[C@H](c3ccc(-c4ccccc4)cc3)[C@@H]2C1", "inhibition": "49.3% (inactive)"}, {"smiles": "C[C@H](CO)N1C[C@H](C)[C@@H](CN(C)Cc2ccc(C(=O)Nc3ccccc3N)cc2)Oc2c(NC(=O)c3ccc(-c4nccs4)cc3)cccc2C1=O", "inhibition": "60.5% (inactive)"}, {"smiles": "C[C@@H]1CN([C@@H](C)CO)C(=O)CCCn2cc(nn2)CO[C@@H]1CN(C)S(=O)(=O)c1ccccc1F", "inhibition": "34.3% (inactive)"}, {"smiles": "CCCNC(=O)N(C)C[C@@H]1Oc2ncc(C#Cc3ccccc3F)cc2C(=O)N([C@@H](C)CO)C[C@H]1C", "inhibition": "94.5% (inactive)"}, {"smiles": "C[C@@H]1CN([C@@H](C)CO)C(=O)Cc2cc(NC(=O)C3CCCCC3)ccc2O[C@@H]1CN(C)Cc1ccc(C(=O)Nc2ccccc2N)cc1", "inhibition": "83.7% (inactive)"}, {"smiles": "C[C@H](CO)N1C[C@H](C)[C@H](CN(C)Cc2ccc(-c3ccccc3)cc2)Oc2ccc(NC(=O)Nc3ccc(F)cc3)cc2CC1=O", "inhibition": "83.3% (inactive)"}]}]}
